Sampled rows, rich in hits. Any-hit rate of the full collection: about 2.9%.
TRPC4 PAM – TRPC4 (mouse) allosteric potentiation; Q9QUQ5; HEK293 TRPC4beta/mu-opioid, DAMGO EC20, Fluo-4 Ca2+ flux; hits give high values; B-score at 10 µM; 310,000 tested, 0.42% active; AID 2227;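 active means B-score of calcium response area above 5 SD of library B-scores, with initial fluorescence ratio within 5 SD of library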
Kir21 inh – Kir2.1 (mouse) channel inhibition; AID 1672; 310,000 tested, 0.85% active; B-score at 10 µM; HEK293-Kir2.1, FluxOR thallium flux fluorescence; hits give low values; P35561;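 active means fluorescence ratio B-score at or below minus 3 SD of library scores, with starting-brightness B-score within 2 SD, cut at about -4.2 in these data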;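 further: channel flux triggered by added potassium and thallium sulfate stimulus; B-score of peak minus minimum fluorescence over baseline after thallium stimulus; more negative B-score means stronger Kir2.1 block with less thallium influx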
Target sequence (P35561 whole entry, looked up): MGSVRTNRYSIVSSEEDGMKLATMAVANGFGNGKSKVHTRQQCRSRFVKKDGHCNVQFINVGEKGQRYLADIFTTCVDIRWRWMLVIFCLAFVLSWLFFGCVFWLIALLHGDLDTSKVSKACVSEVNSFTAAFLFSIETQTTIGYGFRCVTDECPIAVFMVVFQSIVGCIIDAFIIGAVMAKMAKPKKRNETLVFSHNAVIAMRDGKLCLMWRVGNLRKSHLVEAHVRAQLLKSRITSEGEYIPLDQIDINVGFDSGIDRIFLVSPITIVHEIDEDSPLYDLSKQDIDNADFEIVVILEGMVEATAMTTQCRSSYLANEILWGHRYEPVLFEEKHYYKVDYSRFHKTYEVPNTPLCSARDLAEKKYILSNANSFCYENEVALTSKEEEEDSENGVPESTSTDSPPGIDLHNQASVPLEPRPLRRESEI
TRPC4 block – inhibitors of mouse TRPC4 channel | B-score at 10 µM | Q9QUQ5 | AID 2247 | 300,000 tested, 0.39% active | HEK293 TRPC4beta/mu-opioid, DAMGO-evoked Fluo4 calcium flux; hits give low values;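 active means B-score over 3 SD under the library average, no early fluorescence shift, positive overall ratio signal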
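material = TRPC4beta/mu-opioid receptor HEK293 cell line | probe or stimulus = sequential submaximal and maximal DAMGO stimulation | compound dosing = one concentration per compound | measured by = Fluo4 Ca2+ flux fluorescence | evaluation = integrated fluorescence ratio relative to baseline, converted to per-well B score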
TRPC6 activator – mouse TRPC6 channel activation. AID 2550. HEK293-TRPC6 membrane potential dye fluorescence; hits give high values. B-score at 10 µM. 310,000 tested, 0.13% active;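 active means B-score of the integrated fluorescence ratio above library mean plus 3 SD, and starting fluorescence ratio within library mean plus 5 SD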;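 further: higher score means more depolarization so channel activation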
TRPC6 inhibitor – mouse TRPC6 channel inhibition; Q61143; HEK293-TRPC6, membrane potential dye, ACh-evoked depolarization; hits give low values; 310,000 tested, 1.1% active; B-score at 10 µM;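 active means B-score under library mean minus 3 SD, initial fluorescence not abnormally high, positive integrated signal ratio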;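 further: B-score derived from integrated fluorescence ratio over the kinetic read; more negative B-score means stronger inhibition of depolarization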
TRPC4 act – activators of mouse TRPC4 channel | B-score at 10 µM | 310,000 tested, 0.49% active | HEK293 TRPC4beta/mu-opioid, Fluo4 calcium fluorescence; hits give high values;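 active means B-score above 5 SD of library B-scores, and initial fluorescence ratio not above library mean plus 5 SD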;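 further: positive B-score marks a calcium rise read as TRPC4 activation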
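system = HEK293 cells stably co-expressing mouse TRPC4beta and mu-opioid receptor | schedule = Fluo4 dye loading 45 min at room temperature, 110 s recording | measure = B-scored integrated calcium fluorescence ratio | signal = Fluo4 calcium-sensitive dye fluorescence, kinetic, 1 Hz baseline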
TRPC4 sel inh 2 – second selectivity test of TRPC6 inhibitors: effect on mouse TRPC4; inhibition, % at 10 µM; shares compounds with TRPC6 inhibitor; HEK293 TRPC4/MOR, membrane potential dye fluorescence; channel activated by saturating DAMGO dose; 920 tested, 42% active;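 active means compounds whose fluorescence signal differed from control wells by over 3 SD, either direction, in both duplicate plates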
TRPC4 spec – selectivity of TRPC6 inhibitors: effect on mouse TRPC4; shares compounds with TRPC6 inhibitor; AID 2777; 920 tested, 61% active; activity change, negative = inhibition, % at 10 µM; HEK293 TRPC4/mu-opioid, membrane potential fluorescence;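 active means rise or fall in signal beyond 3 SD of buffer-only wells in both replicate plates, either sign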;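 further: integrated kinetic ratio of fluorescence range over baseline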
HEK293 MPD ctr 2-1 – second counter-screen for TRPC6 inhibitors: parental HEK293 cells; shares compounds with TRPC6 inhibitor; parental HEK293 membrane potential dye fluorescence; maximal acetylcholine challenge after compound addition; signal change vs control, % at 10 µM; 920 tested, 31% active; AID 2779;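 active means membrane potential signal moving either way by over 3 SD of the maximum-effect control, in both duplicate plates, meaning non-specific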
HEK293 MPD ctr-1 – checks TRPC6 inhibitor effects in parental HEK293 cells | shares compounds with TRPC6 inhibitor | parental HEK293 membrane potential dye fluorescence | membrane potential signal change, % at 10 µM | 920 tested, 60% active | AID 2780;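 active means membrane potential signal shifting up or down by more than 3 SD of buffer-only wells, on both duplicate plates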
HEK293 MPD ctr-2 – parental HEK293 nonspecific activity of TRPC6 modulators | shares compounds with TRPC6 inhibitor | membrane potential dye fluorescence | membrane potential signal change, % at 10 µM | 2,400 tested, 51% active;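 active means membrane potential signal moves up or down beyond 5 SD from buffer-only wells, on both duplicate plates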
HEK293 MPD ctr 2-2 – second check of TRPC6 modulator effects in parental HEK293 cells. shares compounds with TRPC6 inhibitor. membrane potential dye fluorescence; after compound, maximal acetylcholine stimulation. inhibition, % at 10 µM. 2,400 tested, 14% active;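 active means membrane potential signal drops by more than 5 SD from the mean control signal, in both duplicate plates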
TRPC4/MOR mod – tests whether TRPC6 modulators also affect mouse TRPC4; percent change from control (negative = decrease, positive = increase), % at 10 µM; HEK293 TRPC4/mu-opioid, membrane potential fluorescence; 2,400 tested, 69% active; AID 488927; shares compounds with TRPC6 inhibitor;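 active means membrane potential signal moved up or down beyond 5 SD of buffer control wells, in both duplicate plates, actives on both sides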
TRPC4/MOR inh 2 – second check of whether TRPC6 modulators also affect mouse TRPC4 | shares compounds with TRPC6 inhibitor | HEK293 TRPC4/mu-opioid, membrane potential dye fluorescence; stimulated with maximal-effect DAMGO | inhibition, % at 10 µM | 2,400 tested, 55% active;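 active means drop in membrane potential signal beyond 5 SD of the control wells in both duplicate plates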;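 further: TRPC4 counter screen for TRPC6 hits run under conditions tuned for TRPC6 not TRPC4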
TRPC6 block conf – mouse TRPC6 inhibitor confirmation. shares compounds with TRPC6 inhibitor. HEK293-TRPC6, membrane potential dye, ACh-evoked depolarization. inhibition, % at 10 µM. 3,300 tested, 43% active. AID 488960;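 active means fluorescence ratio falls more than 5 SD below the full-stimulation control mean, in both duplicate runs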;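 further: integrated fluorescence ratio of peak minus minimum over baseline after agonist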
TRPC6 act conf – mouse TRPC6 activator confirmation | HEK293-TRPC6 membrane potential dye fluorescence, FDSS | activation, % at 10 µM | AID 488961 | shares compounds with TRPC6 inhibitor | 2,800 tested, 11% active;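 active means ratio signal rise beyond 5 SD above unstimulated control wells' mean, seen in both duplicate runs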
Hits are given with their value.

How did CCCOc1ccc(C(=O)CCN2CCCCC2)cc1 do in these assays?
TRPC4 PAM: inactive; Kir21 inh: inactive; TRPC4 block: inactive; TRPC6 activator: inactive; TRPC6 inhibitor: -5.36; TRPC4 act: inactive; HEK293 MPD ctr-2: 149.5%; HEK293 MPD ctr 2-2: inactive; TRPC4/MOR mod: 23.5%; TRPC4/MOR inh 2: inactive; TRPC6 block conf: inactive

What do the screens show for `CCCCn1c(-c2ccc([N+](=O)[O-])cc2)n[nH]c1=S`?
TRPC4 PAM: inactive; Kir21 inh: inactive; TRPC4 block: inactive; TRPC6 activator: inactive; TRPC6 inhibitor: -15; TRPC4 act: inactive; TRPC4 sel inh 2: inactive; TRPC4 spec: inactive; HEK293 MPD ctr 2-1: -18%; HEK293 MPD ctr-1: inactive; TRPC6 block conf: 85%; TRPC6 act conf: inactive

Results for O=C(CSCc1cnn(-c2ccccc2)c1-n1cccc1)NCc1ccccn1 ?
TRPC4 PAM: inactive; Kir21 inh: -4.4; TRPC4 block: inactive; TRPC6 activator: inactive; TRPC6 inhibitor: -6.3; TRPC4 act: inactive; HEK293 MPD ctr-2: inactive; HEK293 MPD ctr 2-2: inactive; TRPC4/MOR mod: 11%; TRPC4/MOR inh 2: inactive; TRPC6 block conf: inactive

Results for COc1cc(C2C(C(=O)/C=C/c3ccccc3)=C(O)C(=O)N2c2ccccn2)ccc1O (stereo unspecified) ?
TRPC4 PAM: inactive; Kir21 inh: inactive; TRPC4 block: inactive; TRPC6 activator: inactive; TRPC6 inhibitor: inactive; TRPC4 act: inactive

What do the screens show for `COc1cccc(C2SCC(=O)N2c2ccc(C)cc2)c1OC` (stereo unspecified)?
TRPC4 PAM: inactive; Kir21 inh: inactive; TRPC4 block: inactive; TRPC6 activator: inactive; TRPC6 inhibitor: -5.57; TRPC4 act: inactive; HEK293 MPD ctr-2: inactive; HEK293 MPD ctr 2-2: inactive; TRPC4/MOR mod: 8.0%; TRPC4/MOR inh 2: inactive; TRPC6 block conf: 65.5%; TRPC6 act conf: inactive

What do the screens show for `CSc1ccc(-c2nc(CN3CCCCC3c3cccnc3)c(C)o2)cc1` (stereo unspecified)?
TRPC4 PAM: inactive; Kir21 inh: inactive; TRPC4 block: inactive; TRPC6 activator: inactive; TRPC6 inhibitor: inactive; TRPC4 act: inactive

Results for Cc1ccc(NC(=O)CSCC(=O)NCCc2ccccn2)c(C)c1 ?
TRPC4 PAM: inactive; Kir21 inh: inactive; TRPC4 block: inactive; TRPC6 activator: inactive; TRPC6 inhibitor: inactive; TRPC4 act: inactive

How did COc1ccccc1Nc1nc(NCCCN(C)C)nc(N)c1[N+](=O)[O-] do in these assays?
TRPC4 PAM: inactive; Kir21 inh: inactive; TRPC4 block: inactive; TRPC6 activator: inactive; TRPC6 inhibitor: -6.4; TRPC4 act: inactive; HEK293 MPD ctr-2: inactive; HEK293 MPD ctr 2-2: inactive; TRPC4/MOR mod: inactive; TRPC4/MOR inh 2: 49%; TRPC6 block conf: 42%; TRPC6 act conf: inactive

Results for CCCCn1c(=N)n(CC(O)COc2ccccc2)c2ccccc21 (stereo unspecified) ?
TRPC4 PAM: inactive; Kir21 inh: inactive; TRPC4 block: inactive; TRPC6 activator: inactive; TRPC6 inhibitor: inactive; TRPC4 act: inactive

How did CCCc1cc(=O)[nH]c(SCC(=O)NC2CCCc3ccccc32)n1 (stereo unspecified) do in these assays?
TRPC4 PAM: inactive; Kir21 inh: inactive; TRPC4 block: inactive; TRPC6 activator: inactive; TRPC6 inhibitor: inactive; TRPC4 act: inactive

What do the screens show for `CCN(CC)CC(=O)Nc1cc(N(C)C)nc2ccccc12`?
TRPC4 PAM: inactive; Kir21 inh: inactive; TRPC4 block: inactive; TRPC6 activator: inactive; TRPC6 inhibitor: -7.5; TRPC4 act: inactive; TRPC4 sel inh 2: 70%; TRPC4 spec: -25%; HEK293 MPD ctr 2-1: 3.0%; HEK293 MPD ctr-1: -474%; TRPC6 block conf: 68%; TRPC6 act conf: inactive

What do the screens show for `CC1(C)Cc2c(cnn2-c2ccc(F)cc2)C(NC(=O)C2=NNC(=O)CC2)C1` (stereo unspecified)?
TRPC4 PAM: inactive; Kir21 inh: inactive; TRPC4 block: inactive; TRPC6 activator: inactive; TRPC6 inhibitor: inactive; TRPC4 act: inactive

What do the screens show for `CCOC(=O)c1c(C)n(C)c2ccc(O)c(CN(C)C)c12`?
TRPC4 PAM: inactive; Kir21 inh: inactive; TRPC4 block: inactive; TRPC6 activator: inactive; TRPC6 inhibitor: -8.65; TRPC4 act: inactive; HEK293 MPD ctr-2: -242.0%; HEK293 MPD ctr 2-2: inactive; TRPC4/MOR mod: -41.0%; TRPC4/MOR inh 2: 59.0%; TRPC6 block conf: 61.5%; TRPC6 act conf: inactive

How did Cc1nn(C(=O)c2ccco2)c(C)c1Sc1ccccc1 do in these assays?
TRPC4 PAM: inactive; Kir21 inh: inactive; TRPC4 block: inactive; TRPC6 activator: inactive; TRPC6 inhibitor: inactive; TRPC4 act: inactive

Results for N#Cc1cccc(NC(=O)Cn2cnc(S(=O)(=O)N3CCCC3)c2)c1 ?
TRPC4 PAM: inactive; Kir21 inh: inactive; TRPC4 block: inactive; TRPC6 activator: inactive; TRPC6 inhibitor: inactive; TRPC4 act: inactive

How did CCc1ccc(C(=O)N/N=C/c2ccncc2)s1 do in these assays?
TRPC4 PAM: inactive; Kir21 inh: inactive; TRPC4 block: inactive; TRPC6 activator: inactive; TRPC6 inhibitor: inactive; TRPC4 act: inactive

Screening data as filed in PubChem.
